Series [1] deals with Hepatitis C virus. Kind of series: Antiviral activity against HCV pseudo-particle infected in human HuH7 cells assessed as inhibition of HCV pseudo particles entry at 10 uM preincubated for 1 hr followed by viral infection and measured after 72 hrs by bright-glo luciferase reporter gene assay. Format: functional, organism-based. Particulars: Hepacivirus hominis. In short, it runs like this: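 Huh7 cells were pretreated with 10 µM compound for 1 h. They were then infected with HCV pseudo-particles for 3 h in the compound's presence. Entry was detected 72 h post infection; bafilomycin served as the positive control.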

The subject of series [2] is Hepatitis C virus. Kind of series: Antiviral activity against HCV sub-genomic replicon infected in human Huh7 cells at 10 uM added immediately with viral infection and measured after 24 hrs by bright-glo luciferase reporter gene assay relative to control. It is filed as functional. Put shortly:
(§1)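 Huh7 cells were electroporated with HCV subgenomic replicon RNA. Compound at 10 µM was added either immediately at seeding or after 24 h to let replication establish. Luciferase was measured after 24 h of treatment.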

Another series deals with Huh-7. Kind of series: Cytotoxicity against human HuH7 cells at 10 uM after 24 hrs by WST-1 assay. It is filed as cell-based. Particulars: huh-7, 24 h. Put shortly: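 Huh7 cells were incubated 24 h with 10 µM of each compound before cell viability was assessed.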
For series [3], the system named is Hepatitis C virus. Put plainly: Antiviral activity against HCV sub-genomic replicon infected in human Huh7 cells at 10 uM added 24 hrs after viral infection and measured after 24 hrs by bright-glo luciferase reporter gene assay relative to control. It is filed as functional, Hepacivirus hominis. Put shortly: as §1
In series [4] the test system is Hepatitis C virus. Kind of series: Antiviral activity against HCV replicon infected in human Huh7 cells after 8 to 24 hrs by Western blot analysis. To be noted: Hepacivirus hominis.
Series [5] deals with Hepatitis C virus. Put plainly: Antiviral activity against HCV replicon infected in human Huh7-J17 cells after 24 hrs by bright-glo luciferase reporter gene assay relative to control. Format: functional, Hepacivirus hominis.
Series [6] in a line: Cytotoxicity against human Huh7-J20 cells infected with HCV JFH-1 after 72 hrs by WST-1 assay. It is filed as cell-based. Put shortly: (§2)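 HCVcc (JFH-1 clone) inoculated onto Huh7-J20 cells for 3 h. Infected cells were then exposed for 72 h to a dose range starting at 30 µM with 1:3 serial dilutions. Viral replication was read after harvest, and cell viability was measured in parallel.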

Series [7] concerns Internal ribosome entry site (IRES). Put plainly: Inhibition of HCV IRES transfected in human Huh7 cells assessed as inhibition of IRES-mediated translation after 24 hrs by dual luciferase reporter gene assay relative to control. It is filed as cell-based. Particulars: Hepacivirus hominis; dose or concentration not given here. In short, it runs like this: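 Huh7 cells were co-transfected with a plasmid for firefly luciferase driven by the HCV IRES and a plasmid for Renilla luciferase under the TK promoter, used to normalise transfection efficiency. Cells were exposed to compound for 24 h, then assayed by dual luciferase.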

The test system of series [8] is Hepatitis C virus. Put plainly: Antiviral activity against HCV JFH-1 infected in human Huh7-J20 cells after 72 hrs by SEAP based assay. It is filed as functional, organism-based, Hepacivirus hominis. To be noted: JFH-1, Huh7-J20, 72 h. Put shortly: as §2
Series [9] has as its system Hepatitis C virus. Kind of series: Antiviral activity against HCV replicon infected in human Huh7 cells assessed as reduction in NS5A level after 8 to 24 hrs by Western blot analysis. It is filed as functional, organism-based. Particulars: Hepacivirus hominis. Put shortly:
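After transfection with HCV replicon RNA, Huh7 cells were treated immediately for 8 or 24 h. Lysates were probed by western blot for NS5A and for unprocessed polyprotein.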

Series [10] has as its system Hepatitis C virus. Put plainly: Antiviral activity against HCV sub-genomic replicon infected in human Huh7 cells after 2 to 24 hrs by bright-glo luciferase reporter gene assay. It is filed as functional, organism-based. Particulars: Hepacivirus hominis. In short, it runs like this:
(§3)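 Time course: Huh7 cells were transfected with HCV replicon RNA (wild-type subgenomic or replication-defective GND) and seeded in the presence of compound. Replication/translation signal was read at 2, 4, 8 and 24 h post transfection and compared with untreated cells at each time point.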

Series [11] has as its system Hepatitis C virus. Kind of series: Antiviral activity against HCV sub-genomic replicon infected in human Huh7-J20 cells after 24 hrs by bright-glo luciferase reporter gene assay. It is filed as functional, organism-based. Put shortly:
(§4)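 Subgenomic replicon RNA was electroporated into cells, which were exposed for 24 h to a dose range from 30 µM in 1:3 dilutions. Replication was read by luciferase, with cell viability measured alongside.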

Series [12] has as its system Hepatitis C virus. Kind of series: Antiviral activity against HCV replication defective replicon infected in human Huh7 cells after 2 to 8 hrs by bright-glo luciferase reporter gene assay. It is filed as functional, organism-based. Particulars: Hepacivirus hominis. In short, it runs like this:
as §3

The nature of series [13]: Cytotoxicity against human Huh7-J20 cells infected with HCV sub-genomic replicon assessed as reduction in cell viability up to 30 uM after 24 hrs by WST-1 assay. It is filed as cell-based. In short, it runs like this:
as §4

The values below come from ChEMBL document CHEMBL4422648, “Synthesis, biological evaluation and mode of action studies of novel amidinourea inhibitors of hepatitis C virus (HCV)” (Bioorg Med Chem Lett, 2019).

Each structure is given as a SMILES string. pIC50: −log10 of the molar value. Activity calls are given as the source filed them. The rule behind the calls is not given here.

`C=CCNC(=O)NC(=N)NCCCCN`: the result in the series on Hepatitis C virus [1] and in the series on Hepatitis C virus [2] (Hepacivirus hominis) was inactive. In the series with Huh-7, the Activity result was “Non-Toxic”.
With `C#CCNC(=N)NCCCCCCNCCCCCCNC(=N)NCC#C`, the result with Hepatitis C virus [1] and in the series on Hepatitis C virus [2] (Hepacivirus hominis) was inactive. The Activity result with Huh-7 is on record as “Non-Toxic”.
As to `C=CCNC(=O)NC(=N)NCCCN(C)CCCCN(C)CCCNC(=N)NC(=O)NCC=C`, the result in the series on Hepatitis C virus [1] and in the series on Hepatitis C virus [2] (Hepacivirus hominis) was inactive. Further, the Activity result in the series on Huh-7 is recorded as “Non-Toxic”.
On to `C=CCNC(=O)NC(=N)NCCCNCCCCNCCCNC(=N)NC(=O)NCC=C`, for which the Activity in the series with Hepatitis C virus [3] was 45%; in the series on Hepatitis C virus [5], 45%; in the series with Hepatitis C virus [2], 90%; in the series with Hepatitis C virus [11] (Hepacivirus hominis) it was “Dose-dependent effect”; in [13] it was “Non-Toxic”; in the series on Huh-7, “Non-Toxic”. Further, the result with Hepatitis C virus [4], in the series on Hepatitis C virus [9], with Hepatitis C virus [10] and in the series with Hepatitis C virus [12] was Active. Also, the midpoint of cytotoxicity in series [6], the CC50 at 72 h, lay at 81.1 µM. Moreover, the inhibition in [7] is 40%. In addition, the pIC50 in the series on Hepatitis C virus [8] was 4.91; with Hepatitis C virus [11] (Huh7-J20, 24 h) it was 5.58. The result in the series with Hepatitis C virus [1] was inactive.
For `C=CCNC(=N)NCCCCCCCCNC(=N)NCC=C`, the outcome with Hepatitis C virus [1] and in the series on Hepatitis C virus [2] (Hepacivirus hominis) was inactive. For the same compound, the Activity entry with Huh-7 is “Non-Toxic”.
Regarding `N=C(NCCCCCCCCNC(=N)NCc1ccccc1)NCc1ccccc1`, the result in the series on Hepatitis C virus [1] and in the series with Hepatitis C virus [2] (Hepacivirus hominis) was inactive. Further, the Activity result with Huh-7 was “Non-Toxic”.
With `C=CCNC(=O)NC(=N)NCCCCNC(=O)c1ccccc1`, the outcome with Hepatitis C virus [1] and in the series on Hepatitis C virus [2] (Hepacivirus hominis) was inactive. For the same compound, the Activity result in the series with Huh-7 was “Non-Toxic”.
Turning to `C=CCNC(=O)NC(=N)NCCCCNCCCNC(=N)NC(=O)NCC=C`, the result in the series with Hepatitis C virus [1] and in the series with Hepatitis C virus [2] (Hepacivirus hominis) was inactive. Besides, the Activity result with Huh-7 is “Non-Toxic”.
With `CO/C1=C\C(C)=C\[C@@H](C)[C@@H](O)[C@@H](C)C/C(C)=C/C=C/[C@H](OC)[C@@H]([C@@H](C)[C@@H](O)[C@H](C)[C@@]2(O)C[C@@H](O)[C@H](C)[C@@H](C(C)C)O2)OC1=O`, in the series with Hepatitis C virus [1], the result was Active.
As to `C=CCNC(=O)NC(=N)NCCCCNC(=N)NC(=O)NCC=C`, the result in the series on Hepatitis C virus [1] and in the series with Hepatitis C virus [2] (Hepacivirus hominis) was inactive. In the series with Huh-7, the Activity result is “Non-Toxic”.
Regarding `C=CCNC(=N)NCCCCCCNCCCCCCNC(=N)NCC=C`, the result with Hepatitis C virus [1] and with Hepatitis C virus [2] (Hepacivirus hominis) was inactive. Besides, the Activity entry in the series on Huh-7 was “Non-Toxic”.
